Data published in ChEMBL document CHEMBL1781987, “Nobilamides A-H, long-acting transient receptor potential vanilloid-1 (TRPV1) antagonists from mollusk-associated bacteria” (J Med Chem, 2011).
Calls of active or inactive are those of the source. The rule behind the calls is not given here. Bridge positions count the residues as written; N and C are the ends. Square brackets hold non-standard residues; d marks the D form. Peptide text beside a SMILES is read from it. * marks the point of attachment. d(aThr) = C[C@@H](O)[C@@H](N)C(=O)O; Dhb = C/C=C(\N)C(=O)O; Propionyl = CCC(=O)*

Columns and labels:
[1] = target: Transient receptor potential cation channel subfamily V member 1 (Mus musculus) (UniProt Q704Y3); test: Antagonist activity at TRPV1 channel in C57B1 mouse dorsal root ganglion cells assessed as inhibition of capsaicin-induced calcium flux at 125 uM after 5 mins by fluorometric analysis in presence of at 25 mM of KCl; assay type: functional, tissue-based
Sequence of Transient receptor potential cation channel subfamily V member 1 (Mus musculus) (Q704Y3 whole entry): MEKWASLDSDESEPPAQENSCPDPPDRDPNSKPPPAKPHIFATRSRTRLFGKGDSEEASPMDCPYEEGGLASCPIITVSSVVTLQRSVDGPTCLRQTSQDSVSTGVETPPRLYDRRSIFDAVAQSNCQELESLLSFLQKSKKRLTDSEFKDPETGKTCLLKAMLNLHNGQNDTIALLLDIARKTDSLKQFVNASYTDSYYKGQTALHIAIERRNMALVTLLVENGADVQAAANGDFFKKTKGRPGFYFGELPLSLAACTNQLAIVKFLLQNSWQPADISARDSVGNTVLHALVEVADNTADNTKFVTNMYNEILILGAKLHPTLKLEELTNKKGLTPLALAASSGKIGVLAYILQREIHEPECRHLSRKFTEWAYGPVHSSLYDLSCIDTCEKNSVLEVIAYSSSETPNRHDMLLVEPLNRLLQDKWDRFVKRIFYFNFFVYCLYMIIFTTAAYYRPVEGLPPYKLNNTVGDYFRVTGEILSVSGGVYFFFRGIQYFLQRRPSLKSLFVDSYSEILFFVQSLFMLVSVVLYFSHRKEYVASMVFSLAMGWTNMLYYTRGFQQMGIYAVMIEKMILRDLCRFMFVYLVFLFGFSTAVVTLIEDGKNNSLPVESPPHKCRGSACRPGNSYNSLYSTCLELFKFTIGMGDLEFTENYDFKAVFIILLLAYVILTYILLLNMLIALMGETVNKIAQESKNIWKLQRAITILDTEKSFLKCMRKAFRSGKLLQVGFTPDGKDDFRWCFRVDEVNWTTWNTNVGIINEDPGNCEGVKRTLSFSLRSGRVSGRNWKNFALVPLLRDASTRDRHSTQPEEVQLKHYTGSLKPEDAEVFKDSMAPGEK
Outline: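 Mouse C57B1 cervical/lumbar DRG neurons, Fura-2 AM calcium imaging at 20–25°C, each neuron analysed separately. […] Final 25 or 100 mM KCl pulses check viability.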

[2] = target: Transient receptor potential cation channel subfamily V member 1 (Mus musculus) (UniProt Q704Y3); test: Antagonist activity at TRPV1 channel in C57B1 mouse dorsal root ganglion cells assessed as inhibition of capsaicin-induced calcium flux at 125 uM after 3 hrs by fluorometric analysis; assay type: functional, tissue-based
[3] = target: Transient receptor potential cation channel subfamily V member 1 (Mus musculus) (UniProt Q704Y3); test: Antagonist activity at TRPV1 channel in C57B1 mouse dorsal root ganglion cells assessed as inhibition of capsaicin-induced calcium flux at 125 uM after 3 hrs by fluorometric analysis in presence of 5.6 ug/ml trafficking inhibitor brefeldin A; assay type: functional, tissue-based
[4] = target: Transient receptor potential cation channel subfamily V member 1 (Mus musculus) (UniProt Q704Y3); test: Antagonist activity at TRPV1 channel in C57B1 mouse dorsal root ganglion cells assessed as inhibition of capsaicin-induced calcium flux at 125 uM after 3 hrs by fluorometric analysis in presence of 6.3 ug/ml transcriptional inhibitor actinomycin D; assay type: functional, tissue-based
[5] = target: Transient receptor potential cation channel subfamily V member 1 (Mus musculus) (UniProt Q704Y3); test: Antagonist activity at TRPV1 channel in C57B1 mouse dorsal root ganglion cells assessed as inhibition of capsaicin-induced calcium flux at 125 uM after 3 hrs by fluorometric analysis in presence of 10 ug/ml translational inhibitor cycloheximide; assay type: functional, tissue-based
[6] = test system: Transient receptor potential cation channel subfamily V member 1 (Homo sapiens), Q8NER1 [C621A]; test: Antagonist activity at human TRPV1 C621A mutant expressed in HEK293 cell assessed as inhibition of capsaicin-induced calcium flux at 375 uM for 30 mins before capsaicin challenge measured after 48 hrs by fluorometric analysis; assay type: functional, cell-based
Sequence of Transient receptor potential cation channel subfamily V member 1 (Homo sapiens), Q8NER1 [C621A] (Q8NER1 whole entry C621A): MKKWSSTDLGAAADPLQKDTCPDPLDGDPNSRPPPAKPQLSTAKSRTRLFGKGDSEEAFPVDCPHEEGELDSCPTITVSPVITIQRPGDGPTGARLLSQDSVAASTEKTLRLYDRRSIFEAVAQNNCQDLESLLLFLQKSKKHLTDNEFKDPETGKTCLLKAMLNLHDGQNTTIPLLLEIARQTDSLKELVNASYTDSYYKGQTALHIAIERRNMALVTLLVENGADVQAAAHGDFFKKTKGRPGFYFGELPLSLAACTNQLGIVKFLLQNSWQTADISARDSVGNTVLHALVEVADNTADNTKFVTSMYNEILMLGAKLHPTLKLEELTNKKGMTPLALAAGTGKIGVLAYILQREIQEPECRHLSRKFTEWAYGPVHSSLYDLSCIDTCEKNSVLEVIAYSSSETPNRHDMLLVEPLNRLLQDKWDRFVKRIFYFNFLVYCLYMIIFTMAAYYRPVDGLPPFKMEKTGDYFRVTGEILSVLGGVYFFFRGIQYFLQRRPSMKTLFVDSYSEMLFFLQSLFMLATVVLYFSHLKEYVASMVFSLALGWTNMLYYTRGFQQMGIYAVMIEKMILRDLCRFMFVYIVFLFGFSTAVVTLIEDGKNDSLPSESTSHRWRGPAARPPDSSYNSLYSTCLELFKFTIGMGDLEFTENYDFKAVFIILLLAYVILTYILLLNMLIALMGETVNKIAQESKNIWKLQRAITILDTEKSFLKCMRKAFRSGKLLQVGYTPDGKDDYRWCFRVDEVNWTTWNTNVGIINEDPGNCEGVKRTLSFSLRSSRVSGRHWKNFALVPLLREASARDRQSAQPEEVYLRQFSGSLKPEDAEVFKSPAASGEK
Outline: (§1)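 HEK-293 cells on gelatin-coated plates transiently transfected with human TRPV1 mutant plasmid (200 ng/well, lipofection 4 h), then grown 48 h. Fluo-4 loaded at 37°C. […] Fluorescence read 1 min; initial rate (ΔF/sec) and ΔFmax compared with capsaicin-only control.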

[7] = target: T1, Transient receptor potential cation channel subfamily V member 1 (Homo sapiens, UniProt Q8NER1); details: HEK293, 375 uM
T1 sequence (Q8NER1 whole entry): as the sequence (Q8NER1 whole entry C621A) above, with A621C counted along it

[8] = target: T1, Transient receptor potential cation channel subfamily V member 1; test: Antagonist activity at human TRPV1 expressed in human BEAS-2B cells assessed as inhibition of capsaicin-induced calcium flux at 25 to 1000 uM preincubated for 30 mins before 2.5 uM capsaicin challenge measured after 1 min by fluorometric analysis; assay type: functional, cell-based
Outline: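 Human TRPV1-expressing BEAS-2B cells loaded with Fluo-4 (1 h, ~22°C, dark), then washed into LHC-9 with 1 mM probenecid and Trypan Red containing compound. […] Ca2+ signal tracked 1 min; initial rate and ΔFmax relative to capsaicin-only cells.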

[9] = target: T1, Transient receptor potential cation channel subfamily V member 1; details: HEK293, 375 uM; remark: listed apart in the source
[10] = test system: Transient receptor potential cation channel subfamily V member 1 (Homo sapiens), Q8NER1 [E649A]; test: Antagonist activity at human TRPV1 E649A mutant expressed in HEK293 cell assessed as inhibition of capsaicin-induced calcium flux at 375 uM for 30 mins before capsaicin challenge measured after 48 hrs by fluorometric analysis; assay type: functional, cell-based; outline: as §1
Sequence of Transient receptor potential cation channel subfamily V member 1 (Homo sapiens), Q8NER1 [E649A] (Q8NER1 whole entry E649A): as the sequence (Q8NER1 whole entry C621A) above, with A621C, E649A counted along it

[11] = target: T1, Transient receptor potential cation channel subfamily V member 1; test: Antagonist activity at human TRPV1 expressed in human BEAS-2B cells assessed as inhibition of capsaicin-induced calcium flux at 25 to 1000 uM co-treated with 2.5 uM capsaicin measured after 30 mins by fluorometric analysis; assay type: functional, cell-based
Outline: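 BEAS-2B cells stably overexpressing human TRPV1, grown to confluence in LHC-9. Loaded 1 h at ~22°C in the dark with Fluo-4 reagent, then washed into LHC-9 with 1 mM probenecid and Trypan Red. […] Fluorescence followed 1 min; rate and ΔFmax versus capsaicin-only control.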

[12] = target: T1, Transient receptor potential cation channel subfamily V member 1; details: HEK293, 375 uM; remark: listed apart in the source
[13] = test system: Transient receptor potential cation channel subfamily V member 1 (Homo sapiens), Q8NER1 [F660A]; test: Antagonist activity at human TRPV1 F660A mutant expressed in HEK293 cell assessed as inhibition of capsaicin-induced calcium flux at 375 uM for 30 mins before capsaicin challenge measured after 48 hrs by fluorometric analysis; assay type: functional, cell-based; outline: as §1
Sequence of Transient receptor potential cation channel subfamily V member 1 (Homo sapiens), Q8NER1 [F660A] (Q8NER1 whole entry F660A): as the sequence (Q8NER1 whole entry C621A) above, with A621C, F660A counted along it

[14] = test system: Transient receptor potential cation channel subfamily V member 1 (Homo sapiens), Q8NER1 [N604A]; test: Antagonist activity at human TRPV1 N604A mutant expressed in HEK293 cell assessed as inhibition of capsaicin-induced calcium flux at 375 uM for 30 mins before capsaicin challenge measured after 48 hrs by fluorometric analysis; assay type: functional, cell-based; outline: as §1
Sequence of Transient receptor potential cation channel subfamily V member 1 (Homo sapiens), Q8NER1 [N604A] (Q8NER1 whole entry N604A): as the sequence (Q8NER1 whole entry C621A) above, with N604A, A621C counted along it

[15] = test system: Transient receptor potential cation channel subfamily V member 1 (Homo sapiens), Q8NER1 [E600V]; test: Antagonist activity at human TRPV1 E600V mutant expressed in HEK293 cell assessed as inhibition of capsaicin-induced calcium flux at 375 uM for 30 mins before capsaicin challenge measured after 48 hrs by fluorometric analysis; assay type: functional, cell-based; outline: as §1
Sequence of Transient receptor potential cation channel subfamily V member 1 (Homo sapiens), Q8NER1 [E600V] (Q8NER1 whole entry E600V): as the sequence (Q8NER1 whole entry C621A) above, with E600V, A621C counted along it

[16] = test system: Transient receptor potential cation channel subfamily V member 1 (Homo sapiens), Q8NER1 [C578A]; test: Antagonist activity at human TRPV1 C578A mutant expressed in HEK293 cell assessed as inhibition of capsaicin-induced calcium flux at 375 uM for 30 mins before capsaicin challenge measured after 48 hrs by fluorometric analysis; assay type: functional, cell-based; outline: as §1
Sequence of Transient receptor potential cation channel subfamily V member 1 (Homo sapiens), Q8NER1 [C578A] (Q8NER1 whole entry C578A): as the sequence (Q8NER1 whole entry C621A) above, with C578A, A621C counted along it

inhibition [1]	inhibition [2]	inhibition [3]	inhibition [4]	inhibition [5]	inhibition [6]	inhibition [7]	inhibition [8]	inhibition [9]	inhibition [10]	inhibition [11]	inhibition [12]	inhibition [13]	inhibition [14]	inhibition [15]	inhibition [16]	Structure (SMILES)
Active	inactive	inactive	inactive	inactive	–	–	–	–	–	–	–	–	–	–	–	C/C=C(\NC(=O)[C@H](C)NC(=O)[C@@H](NC(=O)[C@H](NC(=O)[C@H](Cc1ccccc1)NC(=O)[C@@H](CC(C)C)NC(=O)[C@@H](Cc1ccccc1)NC(C)=O)[C@@H](C)O)C(C)C)C(=O)O (Ac-[dF][dL]F[d(aThr)]VA[Dhb]-OH)
–	–	–	–	–	inactive	inactive	Active	Active	Active	Active	Active	inactive	Active	Active	inactive	C/C=C(\NC(=O)[C@H](C)NC(=O)[C@@H](NC(=O)[C@H](NC(=O)[C@H](Cc1ccccc1)NC(=O)[C@@H](CC(C)C)NC(=O)[C@@H](Cc1ccccc1)NC(=O)CC)[C@@H](C)O)C(C)C)C(=O)O (Propionyl-[dF][dL]F[d(aThr)]VA[Dhb]-OH)
–	–	–	–	–	inactive	–	Active	–	Active	Active	–	inactive	Active	Active	inactive	C/C=C1\NC(=O)[C@H](C)NC(=O)[C@H](C(C)C)NC(=O)[C@H](NC(=O)[C@H](Cc2ccccc2)NC(=O)[C@@H](CC(C)C)NC(=O)[C@@H](Cc2ccccc2)NC(=O)CC)[C@@H](C)OC1=O (Propionyl-[dF][dL]F[d(aThr)]VA[Dhb]; ester 4-C)
